Data from ChEMBL document CHEMBL1926615, “1,2,3-Triazole tethered β-lactam-chalcone bifunctional hybrids: synthesis and anticancer evaluation” (Eur J Med Chem, 2012).

Key:
Format in all cases: functional
[1] = tested on: THP-1; assay: Growth inhibition of human THP1 cells at 20 uM after 48 hrs by SRB assay; settings: THP-1, 48 h, read-out: GI
How it was run: (§1)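 Cells grown in RPMI-1640 (2 mM glutamine, pH 7.4, 10% fetal calf serum, penicillin/streptomycin) at 37 °C, 5% CO2, 90% RH. Seeded as suspension of 1 x 10^5 cells/ml, grown 24 h, then test solutions (from DMSO stocks diluted in medium with gentamycin) added for 48 h. Fixed with TCA at 4 °C 1 h, SRB stained, dye dissolved in Tris-HCl pH 10.4, OD 540 nm. Percent growth inhibition computed versus untreated growth after blank subtraction.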

[2] = tested on: Caco-2; assay: Growth inhibition of human Caco2 cells at 20 uM after 48 hrs by SRB assay; settings: Caco-2, 48 h, read-out: GI; how it was run: as §1
[3] = tested on: A549; assay: Growth inhibition of human A549 cells at 1 uM after 48 hrs by SRB assay; settings: A549, 48 h, read-out: GI
How it was run: (§2)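 Sulforhodamine B readout at 540 nm after 48 h exposure of cells seeded at 1×10⁵ cells/ml and pre-grown 24 h in RPMI-1640 with 10% fetal calf serum (37 °C, 5% CO2). Compounds diluted in medium from DMSO stocks.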

[4] = tested on: PC-3; assay: Growth inhibition of human PC3 cells at 1 uM after 48 hrs by SRB assay; settings: PC-3, 48 h, read-out: GI; how it was run: as §2

Structure (SMILES): O=c1[nH]cc(F)c(=O)[nH]1 [FLUOROURACIL]
- inhibition of growth at 20 µM [1]: 70%
- inhibition of growth at 20 µM [2]: 68%

Structure (SMILES): CC(=O)O[C@H]1C(=O)[C@@]2(C)[C@H]([C@H](OC(=O)c3ccccc3)[C@]3(O)C[C@H](OC(=O)[C@H](O)[C@@H](NC(=O)c4ccccc4)c4ccccc4)C(C)=C1C3(C)C)[C@]1(OC(C)=O)CO[C@@H]1C[C@@H]2O [PACLITAXEL]
- inhibition of growth at 1 µM [3]: 69%

Structure (SMILES): CO[C@@]12[C@H](COC(N)=O)C3=C(C(=O)C(C)=C(N)C3=O)N1C[C@@H]1N[C@@H]12 [MITOMYCIN]
- inhibition of growth at 1 µM [4]: 60%
